Source: BindingDB's records for doi:10.1021/jm030565g (Glaxosmithkline, 2004)

Key:
[1] = Effective concentration for lipogenesis induced by retinoid X receptor alpha in C3H10T1/2 clone 8 fibroblast cells
[2] = Effective concentration for retinoic acid receptor alpha induced lipogenesis in C3H10T1/2 clone 8 fibroblast cells
[3] = biological target: T1, Retinoic acid receptor RXR-alpha (Homo sapiens, UniProt P19793); experiment: Effective concentration for lipogenesis induced by retinoid X receptor alpha in C3H10T1/2 clone 8 fibroblast cells
T1 sequence (P19793 whole entry): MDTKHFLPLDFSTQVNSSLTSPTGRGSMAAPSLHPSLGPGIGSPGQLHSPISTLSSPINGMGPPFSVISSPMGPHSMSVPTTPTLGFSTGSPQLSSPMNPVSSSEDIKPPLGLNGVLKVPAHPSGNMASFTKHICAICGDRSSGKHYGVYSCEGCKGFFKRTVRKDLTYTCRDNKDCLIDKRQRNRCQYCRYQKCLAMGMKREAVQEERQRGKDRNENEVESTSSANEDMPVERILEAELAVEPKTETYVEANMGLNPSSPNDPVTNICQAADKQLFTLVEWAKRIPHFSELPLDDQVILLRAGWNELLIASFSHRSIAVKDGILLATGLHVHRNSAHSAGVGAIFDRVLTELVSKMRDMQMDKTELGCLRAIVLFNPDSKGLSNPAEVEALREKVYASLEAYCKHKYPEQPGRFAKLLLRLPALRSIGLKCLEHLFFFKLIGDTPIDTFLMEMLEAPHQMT
How it was run: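 Lipogenesis measured in C3H10T1/2 clone 8 fibroblasts as triglyceride accumulation, used as a surrogate marker of RXR activity.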

[4] = Effective concentration for lipogenesis induced by retinoid X receptor alpha in C3H10T1/2 clone 8 fibroblast cells; Partial agonist
[5] = Inhibitory concentration for lipogenesis induced by retinoic acid receptor alpha in C3H10T1/2 clone 8 fibroblast cells

| SMILES | EC50 [1] | EC50 [2] | further results |
| --- | --- | --- | --- |
| Cc1cc2c(cc1C1CCCc3oc(/C=C/C(=O)O)cc31)C(C)(C)CCC2(C)C (stereo unspecified) [(E)-3-[4-(3,5,5,8,8-Pentamethyl-5,6,7,8-tetrahydro-naphthalen-2-yl)-4,5,6,7-tetrahydro-benzofuran-2-yl]-acrylic acid] | 3000 nM |  |  |
| COc1cc2c(cc1C1CCCc3oc(/C=C/C(=O)O)cc31)C(C)(C)CCC2(C)C (stereo unspecified) [(E)-3-[4-(3-Methoxy-5,5,8,8-tetramethyl-5,6,7,8-tetrahydro-naphthalen-2-yl)-4,5,6,7-tetrahydro-benzofuran-2-yl]-acrylic acid] |  |  | EC50 [4]: 123 nM |
| CCCOc1cc2c(cc1C1CCCc3oc(/C=C/C(=O)O)cc31)C(C)(C)CCC2(C)C (stereo unspecified) [(E)-3-[4-(5,5,8,8-Tetramethyl-3-propoxy-5,6,7,8-tetrahydro-naphthalen-2-yl)-4,5,6,7-tetrahydro-benzofuran-2-yl]-acrylic acid] |  |  | EC50 [4]: 40 nM; IC50 [5]: > 1000 nM |
| Cc1oc(/C=C/C(=O)O)cc1Cc1ccc2c(c1)C(C)(C)CCC2(C)C [(E)-3-[5-Methyl-4-(5,5,8,8-tetramethyl-5,6,7,8-tetrahydro-naphthalen-2-ylmethyl)-furan-2-yl]-acrylic acid] | 1000 nM | > 1000 nM |  |
| CC1(C)CCC(C)(C)c2cc(Cc3coc(/C=C/C(=O)O)c3)ccc21 [(E)-3-[4-(5,5,8,8-Tetramethyl-5,6,7,8-tetrahydro-naphthalen-2-ylmethyl)-furan-2-yl]-acrylic acid] |  | 57 nM |  |

Further lines, with some results ahead:

| EC50 [1] | EC50 [2] | SMILES | further results |
| --- | --- | --- | --- |
| 5 nM |  | CC1(C)CCC(C)(C)c2cc(C3CCCc4oc(C=C5SC(O)=NC5=O)cc43)ccc21 (stereo unspecified) [5-[1-[4-(5,5,8,8-Tetramethyl-5,6,7,8-tetrahydro-naphthalen-2-yl)-4,5,6,7-tetrahydro-benzofuran-2-yl]-meth-(E)-ylidene]-thiazolidine-2,4-dione] |  |
| 22 nM | > 10000 nM | CN1Cc2oc(/C=C/C(=O)O)cc2C(c2ccc3c(c2)C(C)(C)CCC3(C)C)C1 (stereo unspecified) |  |
| 660 nM |  | CC1(C)CCC(C)(C)c2cc(C3CCCc4oc(/C=C/C(=O)O)cc43)ccc21 (stereo unspecified) [(E)-3-[4-(5,5,8,8-Tetramethyl-5,6,7,8-tetrahydro-naphthalen-2-yl)-4,5,6,7-tetrahydro-benzofuran-2-yl]-acrylic acid] | EC50 [3]: 4 nM |
| 10 nM |  | C/C(=C\C(=O)O)c1cc2c(o1)CCCC2c1ccc2c(c1)C(C)(C)CCC2(C)C (stereo unspecified) |  |
| 72 nM |  | CC1(C)CCC(C)(C)c2cc(C3CCCc4sc(/C=C/C(=O)O)cc43)ccc21 (stereo unspecified) [(E)-3-[4-(5,5,8,8-Tetramethyl-5,6,7,8-tetrahydro-naphthalen-2-yl)-4,5,6,7-tetrahydro-benzo[b]thiophen-2-yl]-acrylic acid] |  |
| 749 nM | > 10000 nM | CC1(C)CCC(C)(C)c2cc(C3CCCc4oc(/C=C/C(=O)O)nc43)ccc21 (stereo unspecified) [(E)-3-[4-(5,5,8,8-Tetramethyl-5,6,7,8-tetrahydro-naphthalen-2-yl)-4,5,6,7-tetrahydro-benzooxazol-2-yl]-acrylic acid] |  |
